# High-throughput results deposited in PubChem BioAssay by Broad Institute.
# FGF22 binding: FGF22 (human) thermal shift binding; Q9HCT0; recombinant FGF22 thermal shift, SYPRO orange fluorescence; percent of sucrose octasulfate shift, DMSO zero; activity (Tm shift, normalised), % at 9.99 µM; 1.5% of 340,000 active; AID 651658;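 active = mean Tm shift, scaled 0 neutral to 100 positive control, at about 1.3% or above, every replicate too, limit read from the data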
# Target sequence (Q9HCT0 whole entry, looked up): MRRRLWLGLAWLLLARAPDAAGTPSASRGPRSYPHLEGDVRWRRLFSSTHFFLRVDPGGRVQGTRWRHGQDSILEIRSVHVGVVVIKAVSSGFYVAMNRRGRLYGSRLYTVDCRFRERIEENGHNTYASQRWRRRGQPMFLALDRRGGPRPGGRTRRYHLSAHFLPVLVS
# FN deposit inh: fibronectin deposition inhibition; AH1F fibroblasts, Alexa488-fibronectin deposition fluorescence, overnight; inhibition, % at 12.6 µM; 0.086% of 350,000 active; AID 743247;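 active = mean inhibition across replicates of 30% or more, regardless of how many single replicates reach that level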;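 also: positive control wells lacked labelled fibronectin entirely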
#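 Schedule: 1 h cell adhesion before compound, then overnight fibronectin incubation; test system: AH1F fibroblast monolayer depositing Alexa488-labelled fibronectin into matrix; quantity: 10000 AH1F cells per well; probe or stimulus: fluorescent fibronectin at 24 nM final; signal: fluorescence, ex 485 nm, em 525 nm; evaluation: percent inhibition as loss of matrix-bound fibronectin fluorescence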
# SIRT5 inh: blocks human SIRT5 desuccinylation of peptide; Q9NXA8; Purified SirT5, succinyl-peptide AMC, trypsin-coupled fluorescence; inhibition, % at 15 µM; 1.1% of 330,000 active; AID 652115; in the data active = inhibition above about 15%
# Target sequence (Q9NXA8 whole entry, looked up): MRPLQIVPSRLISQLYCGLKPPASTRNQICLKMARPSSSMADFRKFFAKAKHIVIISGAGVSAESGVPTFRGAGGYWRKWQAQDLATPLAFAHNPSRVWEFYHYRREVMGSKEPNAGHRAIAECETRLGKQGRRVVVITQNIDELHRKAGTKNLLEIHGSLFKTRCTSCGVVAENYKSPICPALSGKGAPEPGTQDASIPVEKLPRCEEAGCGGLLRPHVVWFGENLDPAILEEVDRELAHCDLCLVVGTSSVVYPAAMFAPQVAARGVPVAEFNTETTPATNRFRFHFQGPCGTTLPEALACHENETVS
# DENV2 CPE: inhibitors of DENV2 cytopathic effect; AID 651640; 1.7% of 350,000 active; DENV2-infected cells, cytopathic effect rescue, plate reader; CPE inhibition, % at 9.99 µM; in the data active = CPE inhibition above about 20%, passing the limit was not always enough; tested in BHK-21 cells;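 also: 0% = median of neutral control wells and 100% = median of positive control wells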
# ARNT TACC3 PPI: disrupts binding between human ARNT and TACC3 | Q9Y6A5 | AlphaScreen His-ARNT PAS-B/GST-TACC3 binding, luminescence; TACC3 fragment carries E629A point mutation | inhibition, % at 9.99 µM | 0.66% of 390,000 active | AID 623870;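 active = mean inhibition of replicates at least 50% and at least half of replicates each reaching 50%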;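 also: 0% = complete ARNT plus TACC3 wells and 100% = ARNT alone without TACC3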
# XiGFP reactiv: X-chromosome reactivation activator; XiGFP mouse fibroblasts, % GFP-positive cells imaging, 3 d; cells co-treated with 5-aza-dC sensitizer; scaled so ellipticine positive control = 100%; activation, % at 7.58 µM; 0.055% of 360,000 active;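 active = mean normalized replicate activation at least 10% and every replicate at or above 10%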;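 also: 0% = median of on-plate neutral control wells and 100% = ellipticine 6 µM median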
#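 System: XiGFP fibroblasts, SV40-immortalized. Medium: DMEM plus 5-aza-dC sensitizer. Doses: single point. Timing: 3 d treatment, 15 min room-temperature fixation. Control set: ellipticine 6 µM.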
# ARNT Alpha ctr: counter-screen for ARNT/TACC3 inhibitors: AlphaScreen artifacts; shares compounds with ARNT TACC3 PPI; His-ARNT PASB-GST AlphaScreen artifact counter-screen, luminescence; AC50, µM (highest dose often 68 µM), for inactives: at the highest dose activity change, negative = signal decrease; 50% of 1,200 active; AID 651705;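 active = every separate test run was called active for a drop in luminescence, with AC50 within twice the top valid dose, actives reach about 71 µM in these data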
# Active calls of the source: *; x = no result given; + = active, no number; [ ] = remark or other dose. A selection: hits, their analogues and other compounds. The true share with any hit is near 3.8%.
SMILES,FGF22 binding,FN deposit inh,SIRT5 inh,DENV2 CPE,ARNT TACC3 PPI,XiGFP reactiv,ARNT Alpha ctr
CO[C@@H]1CN(C)C(=O)c2cc(NS(=O)(=O)CC(F)(F)F)ccc2OC[C@@H](C)N(C(=O)c2ccc3c(c2)OCO3)C[C@@H]1C,0,2,x,2,51*,0,22µM*
CC1(C)OC(=O)C(=Cc2ccc(-c3ccc(Cl)c(C(=O)O)c3)o2)C(=O)O1,0,x,5,14,2,0,x
COc1cc(/C=C/c2cc[n+](C)cc2)ccc1OCC(=O)Nc1ccccc1,0,-4,-2,18,-12,0,x
CCC(=O)N(C)C[C@H]1Oc2cc(C#Cc3ccccn3)ccc2S(=O)(=O)N([C@@H](C)CO)C[C@@H]1C,0,5,2,-4,0,0,x
O=C(c1ccccn1)N1CC[C@@H]2[C@H](CO)Nc3ccc(Br)cc3[C@@H]21,0,-8,4,5,77*,0,45µM*
Cc1cccc(CNc2ncnc3ccc(-c4ccccc4Cl)cc23)c1,0,-8,-17,-5,-3,0,x
C[C@@H]1CCCCO[C@H](CN(C)Cc2ccc(C(F)(F)F)cc2)[C@@H](C)CN([C@@H](C)CO)C(=O)c2cc(NC(=O)Cc3ccccc3)ccc2O1,0,x,x,-19,3,0,x
O=C(NC[C@H]1[C@H](c2ccccc2)[C@H](CO)N1Cc1ccccn1)C1CCC1,x,-5,x,12,38*,0,-14%[42 µM]
CS(=O)(=O)N1C2CN(CC3CC3)CC1C2c1ccc(Br)cc1 (configuration not stated),x,-6,x,x,x,0,x
FC(F)(F)CN1CC2C(c3ccc(Br)cc3)C(C1)N2CC(F)(F)F (configuration not stated),x,-16,x,x,x,0,x
O=C(C1CC1)N1CCc2cc(Br)cc(S(=O)(=O)NCc3ccccn3)c21,x,3,x,x,52*,x,5%
O=C(NNC(=O)NC1CCCCC1)NC1CCCCC1,0,-7,-4,-4,-1,0,x
O=C(CNS(=O)(=O)c1ccc([N+](=O)[O-])cc1)N/N=C/c1ccc(O)cc1O,0,9,-5,1,63*,0,-13%
O=C(Nc1nnc(C2=COCCO2)o1)c1ccc(Br)cc1,0,-9,-1,19,41,0,x
CO[C@H]1CN(C)C(=O)c2cc(NS(=O)(=O)CC(F)(F)F)ccc2OC[C@H](C)N(Cc2cccnc2)C[C@@H]1C,0,x,x,37*,+,0,-5%[42 µM]
O=C(CN1CCN(c2nc(-c3ccccc3)cs2)CC1)NNC(=O)c1ccc(Br)cc1,x,0,x,x,4,x,x
COc1cc(C(=O)NCc2nnc(SCC(=O)Nc3nccs3)o2)cc(OC)c1OC,0,2,-2,-6,69*,0,-15%
CC(=O)N/N=C/c1cc(C(C)C)cc(/C=N/NC(C)=O)c1O,0,1,x,0,72*,0,x
O=C1C2CCCCN2C(=O)N1CCCCN1CCN(c2cccc(Br)c2)CC1 (configuration not stated),0,9,-4,4,+,1,-13%
CC1(C)Cc2c(sc3nc4n(-c5ccccc5)c(=O)c(CCC(=O)O)nn4c(=O)c23)CO1,0,-4,3,1,57*,0,-8%
CC(Oc1ccccc1)C(=O)Nc1nc(-c2ccncc2)cs1 (configuration not stated),0,15,1,-2,x,0,x
Fc1ccc(/C=N/Nc2ncnc3nc[nH]c23)cc1F,0,9,-1,-11,52*,0,-11%
